Reference: ChEMBL document CHEMBL1142307, “Design, synthesis, and radiosensitizing activities of sugar-hybrid hypoxic cell radiosensitizers” (Bioorg Med Chem, 2008)

Experiments:
[1] = Partition coefficient by Shake flask method; type: physicochemical; conditions: octanol/water
How it was run: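 1 mg compound dissolved in 0.1 M phosphate buffer pH 7.40 as stock; absorbance read at 325 nm before partitioning. 3 mL stock stirred vigorously with phosphate buffer-saturated n-octanol (20–300 mL) at room temperature for 2 h. Aqueous phase absorbance at 325 nm measured after phase separation; P_oct calculated from pre/post absorbance.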

[2] = Radiosensitizing activity at hypoxic mouse EMT6/KU cells assessed as enhancement ratio relative to etanidazole; type: functional

Compound | P (partition coefficient) [1] | Ratio [2]
CC(=O)OC[C@H]1O[C@H](OCCN(C)C(=O)Cn2ccnc2[N+](=O)[O-])[C@@H](OC(C)=O)[C@@H](OC(C)=O)[C@@H]1OC(C)=O | 0.0697 | 1.88
CC(=O)OC[C@H]1O[C@@H](OCCN(C)C(=O)Cn2ccnc2[N+](=O)[O-])[C@H](OC(C)=O)[C@@H](OC(C)=O)[C@H]1OC(C)=O | 0.0355 | 1.63
CC(=O)N[C@H]1[C@H](OCCN(C)C(=O)Cn2ccnc2[N+](=O)[O-])O[C@H](COC(C)=O)[C@H](OC(C)=O)[C@@H]1OC(C)=O | 0.051 | 1.47
CC(=O)OC[C@H]1O[C@@H](OCCN(C)C(=O)Cn2ccnc2[N+](=O)[O-])[C@H](OC(C)=O)[C@@H](OC(C)=O)[C@@H]1OC(C)=O | 0.105 | 2.3

Further lines, with some results ahead:

P (partition coefficient) [1] | Compound | Ratio [2]
0.056 | CN(CCO)C(=O)Cn1ccnc1[N+](=O)[O-] | 1.75
< 0.01 | CN(CCO[C@@H]1O[C@H](CO)[C@H](O)[C@H](O)[C@H]1O)C(=O)Cn1ccnc1[N+](=O)[O-] | 1.4
< 0.01 | CN(CCO[C@@H]1O[C@H](CO)[C@@H](O)[C@H](O)[C@H]1O)C(=O)Cn1ccnc1[N+](=O)[O-] | 1.33
< 0.01 | CC(=O)N[C@H]1[C@H](OCCN(C)C(=O)Cn2ccnc2[N+](=O)[O-])O[C@H](CO)[C@H](O)[C@@H]1O | 1.43
< 0.01 | CN(CCO[C@H]1O[C@H](CO)[C@@H](O)[C@H](O)[C@@H]1O)C(=O)Cn1ccnc1[N+](=O)[O-] | 1.41
